Source: ChEMBL document CHEMBL1141578, “Structure-based optimization of cephalothin-analogue boronic acids as beta-lactamase inhibitors” (Bioorg Med Chem, 2008)

How the values were obtained:
[1] = Inhibition of beta lactamase TEM30
[2] = Inhibition of beta lactamase TEM1
[3] = Inhibition of AmpC beta lactamase
[4] = Inhibition of AmpC beta lactamase N289A mutant
How it was run: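 Rates were taken at steady state after the lag phase. Ki came from progress curves with and without inhibitor (Waley method), averaged over five inhibitor concentrations giving ≥50% inhibition, each in triplicate.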

SMILES | Ki [3] [µM] | Ki [1] [µM] | Ki [2] [µM] | Ki [4] [µM]
O=C(Cc1cccs1)N[C@H](B(O)O)c1cccc(C(=O)O)c1 | 0.001 | 7.8 | 0.064 | 0.017
O=C(O)/C=C/c1cccc([C@H](NC(=O)Cc2cccs2)B(O)O)c1 | – | 3.8 | 0.106 | 0.0028
CB(O)O [METHANE BORONIC ACID] | 1000 | – | – | –

The next lines start with results.

Ki [3] [µM] | SMILES | Ki [1] [µM] | Ki [2] [µM] | Ki [4] [µM]
0.32 | O=C(Cc1cccs1)NCB(O)O | – | – | –
0.035 | O=C(Cc1cccs1)N[C@H](B(O)O)c1ccccc1 | – | – | –
18.5 | CC(=O)NCB(O)O [ACETAMIDOMETHYLBORONIC ACID] | – | – | –
0.32 | CC(=O)OCC1=C(C(=O)O)N2C(=O)[C@@H](NC(=O)Cc3cccs3)[C@H]2SC1 [CEPHALOTHIN] | – | – | –
